Assay results reported in ChEMBL document CHEMBL2346604, “Synthesis of nordihydroguaiaretic acid derivatives and their bioactivities on S. pombe and K562 cell lines” (Eur J Med Chem, 2013).
Converted amounts (≈) assume the structure as drawn. The source made the active and inactive calls. The calls are words filed in the database; no cut-off is given here.

What was measured:
[1] = test system: K562; test: Induction of apoptosis in human K562 cells assessed as mitochondrial transmembrane potential at 4 mg/L after 24 hrs by Rh123 staining based fluorescence spectrophotometer analysis (reference value: 277.9 +/-1.4%); assay type: functional
[2] = test system: K562; test: Induction of apoptosis in human K562 cells assessed as mitochondrial transmembrane potential at 6 mg/L after 18 hrs by Rh123 staining based fluorescence spectrophotometer analysis (reference value: 788.8 +/-1.0%); assay type: functional
[3] = test system: K562; test: Induction of apoptosis in human K562 cells assessed as mitochondrial transmembrane potential at 4 mg/L after 18 hrs by Rh123 staining based fluorescence spectrophotometer analysis (reference value: 788.8 +/-1.0%); assay type: functional
[4] = test system: K562; test: Induction of apoptosis in human K562 cells assessed as mitochondrial transmembrane potential at 6 mg/L after 12 hrs by Rh123 staining based fluorescence spectrophotometer analysis (reference value: 668.2 +/-0.8%); assay type: functional
[5] = test system: K562; test: Induction of apoptosis in human K562 cells assessed as mitochondrial transmembrane potential at 4 mg/L after 12 hrs by Rh123 staining based fluorescence spectrophotometer analysis (reference value: 668.2 +/-0.8%); assay type: functional
[6] = test system: K562; test: Induction of late apoptosis in human K562 cells assessed as cell membrane structural changes, smaller nuclear size, chromatin assembly under nuclear envelope, clear nuclear membrane structure, lipid droplets in cytoplasm, protruded cell surface with red nucleus at 4 to 6 mg/L after 12 to 24 hrs by propidium iodide staining based fluorescence microscopy; assay type: functional
Summary of the method: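 K562 groups at 0, 4.0 and 6.0 mg/L were held 12, 18 or 24 h at 37 °C in 5% CO2. Cells (1 mL) were collected, washed three times in PBS, stained with propidium iodide for 5 min in the dark and washed. Morphology of membrane, nucleus, chromatin and cytoplasm was scored against untreated controls.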

[7] = test system: K562; test: Inhibition of growth metabolism of human K562 cells at 37 degC by TAM air microcalorimetry; assay type: functional, cell-based
Summary of the method: (§1)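 K562 cells in supplemented RPMI 1640 (10% FBS) seeded at 1×10⁶ cells/mL with compound at graded concentrations. Heat flow recorded in real time in an eight-channel isothermal microcalorimeter (TAM Air). Rate constant k derived from thermogenic growth curves. Inhibition ratio I = (k0 − kc)/k0 × 100% relative to untreated cells, and IC50 is the concentration at I = 50%. Mean ± S.D., n = 3.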

[8] = test system: K562; test: Inhibitive ratio of growth metabolism of human K562 cells at 8 mg/L at 37 degC by TAM air microcalorimetry (reference value: 0%); assay type: functional; summary of the method: as §1
[9] = test system: K562; test: Inhibitive ratio of growth metabolism of human K562 cells at 6 mg/L at 37 degC by TAM air microcalorimetry (reference value: 0%); assay type: functional; summary of the method: as §1
[10] = test system: K562; test: Inhibitive ratio of growth metabolism of human K562 cells at 5 mg/L at 37 degC by TAM air microcalorimetry (reference value: 0%); assay type: functional; summary of the method: as §1
[11] = test system: K562; test: Inhibitive ratio of growth metabolism of human K562 cells at 4 mg/L at 37 degC by TAM air microcalorimetry (reference value: 0%); assay type: functional; summary of the method: as §1
[12] = test system: K562; test: Inhibitive ratio of growth metabolism of human K562 cells at 3 mg/L at 37 degC by TAM air microcalorimetry (reference value: 0%); assay type: functional; summary of the method: as §1
[13] = test system: K562; test: Inhibitive ratio of growth metabolism of human K562 cells at 2 mg/L at 37 degC by TAM air microcalorimetry (reference value: 0%); assay type: functional; summary of the method: as §1
[14] = test system: K562; test: Inhibition of growth metabolism of human K562 cells assessed as growth rate constant at 8 mg/L at 37 degC by TAM air microcalorimetry; assay type: functional; summary of the method: as §1
[15] = test system: K562; test: Inhibition of growth metabolism of human K562 cells assessed as growth rate constant at 6 mg/L at 37 degC by TAM air microcalorimetry; assay type: functional; summary of the method: as §1
[16] = test system: K562; test: Inhibition of growth metabolism of human K562 cells assessed as growth rate constant at 5 mg/L at 37 degC by TAM air microcalorimetry; assay type: functional; summary of the method: as §1
[17] = test system: K562; test: Inhibition of growth metabolism of human K562 cells assessed as growth rate constant at 4 mg/L at 37 degC by TAM air microcalorimetry; assay type: functional; summary of the method: as §1
[18] = test system: K562; test: Inhibition of growth metabolism of human K562 cells assessed as growth rate constant at 3 mg/L at 37 degC by TAM air microcalorimetry; assay type: functional; summary of the method: as §1
[19] = test system: K562; test: Inhibition of growth metabolism of human K562 cells assessed as growth rate constant at 2 mg/L at 37 degC by TAM air microcalorimetry; assay type: functional; summary of the method: as §1
[20] = test system: Schizosaccharomyces pombe; test: Inhibition of growth metabolism of Schizosaccharomyces pombe ACCC 20047 at 32 degC by TAM air microcalorimetry; assay type: functional, organism-based
Summary of the method: (§2)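 Cells seeded at 1×10⁶ cells/mL with compound at a range of concentrations. Heat output recorded continuously in a TAM Air isothermal microcalorimeter. Growth rate constant k taken from power-time curves. I = (k0 − kc)/k0 × 100%, and IC50 is the concentration giving I = 50%. n = 3.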

[21] = test system: Schizosaccharomyces pombe; test: Inhibitive ratio of growth metabolism of Schizosaccharomyces pombe ACCC 20047 at 380 mg/L at 32 degC by TAM air microcalorimetry (reference value: 0%); assay type: functional; summary of the method: as §2
[22] = test system: Schizosaccharomyces pombe; test: Inhibitive ratio of growth metabolism of Schizosaccharomyces pombe ACCC 20047 at 320 mg/L at 32 degC by TAM air microcalorimetry (reference value: 0%); assay type: functional; summary of the method: as §2
[23] = test system: Schizosaccharomyces pombe; test: Inhibitive ratio of growth metabolism of Schizosaccharomyces pombe ACCC 20047 at 240 mg/L at 32 degC by TAM air microcalorimetry (reference value: 0%); assay type: functional; summary of the method: as §2
[24] = test system: Schizosaccharomyces pombe; test: Inhibitive ratio of growth metabolism of Schizosaccharomyces pombe ACCC 20047 at 160 mg/L at 32 degC by TAM air microcalorimetry (reference value: 0%); assay type: functional; summary of the method: as §2
[25] = test system: Schizosaccharomyces pombe; test: Inhibitive ratio of growth metabolism of Schizosaccharomyces pombe ACCC 20047 at 80 mg/L at 32 degC by TAM air microcalorimetry (reference value: 0%); assay type: functional; summary of the method: as §2
[26] = test system: Schizosaccharomyces pombe; test: Inhibitive ratio of growth metabolism of Schizosaccharomyces pombe ACCC 20047 at 40 mg/L at 32 degC by TAM air microcalorimetry (reference value: 0%); assay type: functional; summary of the method: as §2
[27] = test system: Schizosaccharomyces pombe; test: Inhibitive ratio of growth metabolism of Schizosaccharomyces pombe ACCC 20047 at 20 mg/L at 32 degC by TAM air microcalorimetry (reference value: 0%); assay type: functional; summary of the method: as §2
[28] = test system: Schizosaccharomyces pombe; test: Inhibition of growth metabolism of Schizosaccharomyces pombe ACCC 20047 assessed as growth rate constant at 380 mg/L at 32 degC by TAM air microcalorimetry; assay type: functional; summary of the method: as §2
[29] = test system: Schizosaccharomyces pombe; test: Inhibition of growth metabolism of Schizosaccharomyces pombe ACCC 20047 assessed as growth rate constant at 320 mg/L at 32 degC by TAM air microcalorimetry; assay type: functional; summary of the method: as §2
[30] = test system: Schizosaccharomyces pombe; test: Inhibition of growth metabolism of Schizosaccharomyces pombe ACCC 20047 assessed as growth rate constant at 240 mg/L at 32 degC by TAM air microcalorimetry; assay type: functional; summary of the method: as §2
[31] = test system: Schizosaccharomyces pombe; test: Inhibition of growth metabolism of Schizosaccharomyces pombe ACCC 20047 assessed as growth rate constant at 160 mg/L at 32 degC by TAM air microcalorimetry; assay type: functional; summary of the method: as §2
[32] = test system: Schizosaccharomyces pombe; test: Inhibition of growth metabolism of Schizosaccharomyces pombe ACCC 20047 assessed as growth rate constant at 80 mg/L at 32 degC by TAM air microcalorimetry; assay type: functional; summary of the method: as §2
[33] = test system: Schizosaccharomyces pombe; test: Inhibition of growth metabolism of Schizosaccharomyces pombe ACCC 20047 assessed as growth rate constant at 40 mg/L at 32 degC by TAM air microcalorimetry; assay type: functional; summary of the method: as §2
[34] = test system: Schizosaccharomyces pombe; test: Inhibition of growth metabolism of Schizosaccharomyces pombe ACCC 20047 assessed as growth rate constant at 20 mg/L at 32 degC by TAM air microcalorimetry; assay type: functional; summary of the method: as §2
[35] = test system: K562; test: Induction of apoptosis in human K562 cells assessed as mitochondrial transmembrane potential at 6 mg/L after 24 hrs by Rh123 staining based fluorescence spectrophotometer analysis (reference value: 277.9 +/-1.4%)
[36] = test system: K562; test: Inhibition of growth metabolism of human K562 cells assessed as growth rate constant at 7 mg/L at 37 degC by TAM air microcalorimetry; assay type: functional; summary of the method: as §1
[37] = test system: K562; test: Inhibitive ratio of growth metabolism of human K562 cells at 7 mg/L at 37 degC by TAM air microcalorimetry (reference value: 0%); assay type: functional; summary of the method: as §1
[38] = test system: K562; test: Inhibitive ratio of growth metabolism of human K562 cells at 11 mg/L at 37 degC by TAM air microcalorimetry (reference value: 0%); assay type: functional; summary of the method: as §1
[39] = test system: K562; test: Inhibitive ratio of growth metabolism of human K562 cells at 9 mg/L at 37 degC by TAM air microcalorimetry (reference value: 0%); assay type: functional; summary of the method: as §1
[40] = test system: K562; test: Inhibition of growth metabolism of human K562 cells assessed as growth rate constant at 11 mg/L at 37 degC by TAM air microcalorimetry; assay type: functional; summary of the method: as §1
[41] = test system: K562; test: Inhibition of growth metabolism of human K562 cells assessed as growth rate constant at 9 mg/L at 37 degC by TAM air microcalorimetry; assay type: functional; summary of the method: as §1
[42] = test system: Schizosaccharomyces pombe; test: Inhibitive ratio of growth metabolism of Schizosaccharomyces pombe ACCC 20047 at 400 mg/L at 32 degC by TAM air microcalorimetry (reference value: 0%); assay type: functional; summary of the method: as §2
[43] = test system: Schizosaccharomyces pombe; test: Inhibition of growth metabolism of Schizosaccharomyces pombe ACCC 20047 assessed as growth rate constant at 400 mg/L at 32 degC by TAM air microcalorimetry; assay type: functional; summary of the method: as §2

IC50 [7] | SMILES | inhibition at 8 µg/mL [8] | inhibition at 6 µg/mL [9] | inhibition at 4 µg/mL [11] | Activity [14] | Activity [15] | Activity [17] | IC50 [20] | inhibition at 320 µg/mL [22] | inhibition at 240 µg/mL [23] | inhibition at 160 µg/mL [24] | inhibition at 80 µg/mL [25] | inhibition at 40 µg/mL [26] | inhibition at 20 µg/mL [27] | Activity [29] | Activity [30] | Activity [31] | Activity [32] | Activity [33] | Activity [34] | other results
5.87 µg/mL (≈ 16.4 µM) | COc1ccc(C[C@@H](C)[C@@H](C)Cc2ccc(OC)c(OC)c2)cc1OC [TERAMEPROCOL] | 79.6% | 52.9% | 5.06% | 8.5275 ×10⁻⁵ /min | 1.9712 ×10⁻⁴ /min | 3.9762 ×10⁻⁴ /min | 330 µg/mL (≈ 921 µM) | 44.7% | 27.3% | 11.5% | 4.06% | 8.13% | 9.48% | 0.00245 min⁻¹ | 0.00322 min⁻¹ | 0.00392 min⁻¹ | 0.00425 min⁻¹ | 0.00407 min⁻¹ | 0.00401 min⁻¹ | Activity [1]: 168%; Activity [2]: 331.5%; Activity [3]: 615.3%; Activity [4]: 477.8%; Activity [5]: 597.2%; Activity [6]: Active; inhibition at 5 µg/mL [10]: 33.2%; inhibition at 3 µg/mL [12]: -5.88%; inhibition at 2 µg/mL [13]: -12.8%; Activity [16]: 2.7992 ×10⁻⁴ /min; Activity [18]: 4.4342 ×10⁻⁴ /min; Activity [19]: 4.7239 ×10⁻⁴ /min; inhibition at 380 µg/mL [21]: 67.7%; Activity [28]: 0.00143 min⁻¹; Activity [35]: 170.7%
8.57 µg/mL (≈ 22.2 µM) | COc1ccc(C(=O)C(C)C(C)C(=O)c2ccc(OC)c(OC)c2)cc1OC (stereo not drawn) | 42% | -0.78% | -13.9% | 2.2866 ×10⁻⁴ /min | 3.9703 ×10⁻⁴ /min | 4.4893 ×10⁻⁴ /min | 290 µg/mL (≈ 750 µM) | 63.3% | 23.2% | 5.18% | -3.6% | -4.05% | -7.88% | 0.00163 min⁻¹ | 0.00341 min⁻¹ | 0.00421 min⁻¹ | 0.0046 min⁻¹ | 0.00462 min⁻¹ | 0.00479 min⁻¹ | Activity [36]: 3.6261 ×10⁻⁴ /min; inhibition at 7 µg/mL [37]: 7.96%; inhibition at 11 µg/mL [38]: 57.3%; inhibition at 9 µg/mL [39]: 55.8%; Activity [40]: 1.681 ×10⁻⁴ /min; Activity [41]: 1.7435 ×10⁻⁴ /min; inhibition at 400 µg/mL [42]: 83%; Activity [43]: 0.00075 min⁻¹
